Assay outcomes: PubChem BioAssay, Johns Hopkins Ion Channel Center
Only some compounds are listed: those with a hit (about 3.8% of all), similar ones and a draw of the others.
KCNK9 inh – inhibitors of human KCNK9 two-pore domain potassium channel. AID 488922. hit rate 1.2% among 310,000. Q9NPC2. HEK293 KCNK9, FluxOR thallium flux fluorescence; active compounds read low. B-score at 10 µM;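 active = ratio B-score over 3 SD below the library mean, with starting fluorescence within 5 SD of its mean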;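 note: negative B-score means less thallium flux so channel inhibition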
Target sequence (Q9NPC2 whole entry, looked up, the tested form may be a part): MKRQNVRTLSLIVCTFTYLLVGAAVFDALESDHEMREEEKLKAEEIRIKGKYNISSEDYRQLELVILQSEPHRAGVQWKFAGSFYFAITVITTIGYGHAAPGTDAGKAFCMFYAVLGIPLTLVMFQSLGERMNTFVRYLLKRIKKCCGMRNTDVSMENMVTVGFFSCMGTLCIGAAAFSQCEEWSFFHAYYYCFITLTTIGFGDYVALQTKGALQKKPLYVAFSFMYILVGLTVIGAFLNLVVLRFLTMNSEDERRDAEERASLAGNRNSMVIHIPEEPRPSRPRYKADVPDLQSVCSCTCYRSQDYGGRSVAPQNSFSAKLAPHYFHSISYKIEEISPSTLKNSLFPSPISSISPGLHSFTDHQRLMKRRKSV
KCNQ1 act – human KCNQ1 channel potentiation or activation. hit rate 0.35% among 310,000. P51787. AID 2648. B-score at 10 µM. CHO-K1 KCNQ1, thallium flux FluxOR fluorescence; active compounds read high;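 active = fluorescence ratio B-score, a plate-corrected score, at least three library SD, with initial intensity B-score within 5 SD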
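Assay system: stable KCNQ1 CHO-K1 line; medium: assay buffer, equal DMSO in all wells; timing: 90 min dye loading and 20 min compound exposure, both at room temperature; technique: kinetic FluxOR thallium fluorescence, 10-s 1-Hz baseline, 110-s post-stimulus read; read-out basis: B score of baseline-normalized fluorescence ratio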
KCNK3 inh – human KCNK3 channel inhibition, primary screen; O14649; CHO-KCNK3 thallium flux, FluxOR fluorescence; active compounds read low; B-score at 10 µM; hit rate 0.84% among 340,000;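 active = B-score under library mean minus 4 SD, starting fluorescence ratio at most library mean plus 5 SD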;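 note: more negative B-score means stronger inhibition of thallium flux through KCNK3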
Target sequence (O14649 whole entry, looked up): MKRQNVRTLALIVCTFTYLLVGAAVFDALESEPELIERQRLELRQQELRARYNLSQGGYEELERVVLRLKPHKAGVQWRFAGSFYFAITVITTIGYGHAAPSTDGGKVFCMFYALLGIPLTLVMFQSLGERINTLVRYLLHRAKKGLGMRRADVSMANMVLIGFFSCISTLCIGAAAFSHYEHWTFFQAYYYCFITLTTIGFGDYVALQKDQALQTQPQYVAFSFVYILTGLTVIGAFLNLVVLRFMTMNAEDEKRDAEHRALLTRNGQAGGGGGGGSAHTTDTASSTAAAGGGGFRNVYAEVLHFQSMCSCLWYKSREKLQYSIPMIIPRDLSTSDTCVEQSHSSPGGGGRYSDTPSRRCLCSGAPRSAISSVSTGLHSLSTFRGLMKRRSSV
Kir21 inh – blocks the mouse Kir2.1 inward-rectifier potassium channel; P35561; HEK293-Kir2.1, FluxOR thallium flux fluorescence; active compounds read low; B-score at 10 µM; hit rate 0.85% among 310,000;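 active = fluorescence ratio B-score at or below minus 3 SD of library scores, with starting-brightness B-score within 2 SD, cut at about -4.2 in these data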;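 note: channel flux triggered by added potassium and thallium sulfate stimulus; B-score of peak minus minimum fluorescence over baseline after thallium stimulus; more negative B-score means stronger Kir2.1 block with less thallium influx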
hERG protect – hERG (human) protection from proarrhythmic block. Q12809. CHO-hERG, FluxOR thallium flux, dofetilide IC70 present. activation (rescue from dofetilide block), less the hit threshold, % at 10 µM. hit rate 0.51% among 310,000. AID 1511;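 active = activation above the mean of controls blocked by dofetilide plus 5 SD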;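 note: thallium influx through hERG after potassium depolarization seen as dye fluorescence rise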
KCNQ1 block – human KCNQ1 channel inhibition. P51787. CHO-K1 KCNQ1, FluxOR thallium flux fluorescence; active compounds read high. B-score at 10 µM. hit rate 1.3% among 310,000. AID 2642;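 active = compounds whose thallium flux B-score, printed positive for inhibition, exceeds three library SD while starting fluorescence stays within three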;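 note: channel opened by potassium depolarization with thallium stimulus after 20 min compound exposure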
KCNK9 inh conf – human KCNK9 inhibitor confirmation; hit rate 43% among 4,900; HEK293 KCNK9 cells, FluxOR thallium flux fluorescence; inhibition, % at 10 µM; shares compounds with KCNK9 inh;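 active = thallium signal inhibited by more than 5 SD of the compound-free buffer control wells, on both duplicate plates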
Kir21 sel – tests whether KCNK9 modulators also affect mouse Kir2.1 | inhibition, % at 10 µM | AID 492993 | hit rate 4% among 4,900 | shares compounds with KCNK9 inh | Kir2.1 cells, FluxOR thallium flux fluorescence;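 active = thallium signal drop more than 5 SD beyond the mean of the no-compound control wells, seen in both duplicate plates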;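 note: signal is fluorescence rise after thallium addition divided by baseline fluorescence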
KCNK9 uninduced – non-induced cell nonspecific activity of KCNK9 modulators | shares compounds with KCNK9 inh | non-induced KCNK9-HEK293, FluxOR thallium flux | inhibition, % at 10 µM | hit rate 40% among 4,900 | AID 492997;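 active = thallium signal drop beyond 5 SD of the untreated control mean, on both duplicate plates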
Each line names hits and unclear results; the compound was inactive in the other large screens (follow-up assays come after a bar, where shown).

CC(C)CCNC(=O)c1onc(CSc2ccc(Cl)cc2)c1C(=O)NCCC(C)C	none | KCNK9 inh conf inactive | Kir21 sel inactive | KCNK9 uninduced inactive
COc1ccc2[nH]c3c(c2c1)CCN1C(=O)C(CC(=O)NCCC2=CCCCC2)C[C@H](C(=O)N2CCOCC2)[C@@]31C (stereo partly drawn)	none (no result: KCNK9 inh, KCNQ1 act, Kir21 inh, hERG protect, KCNQ1 block)
O=C(CC1C=Cc2ccccc2N1C(=O)c1ccccc1)c1ccccc1 (stereo not drawn)	KCNK9 inh -13 | KCNK9 inh conf 30% | Kir21 sel inactive | KCNK9 uninduced inactive
CC(=O)NC(=S)NNC(=O)COc1ccc(Br)cc1	none (no result: KCNK9 inh, KCNQ1 act, Kir21 inh, hERG protect, KCNQ1 block)
CC(C(=O)Nc1ccc(S(=O)(=O)N2CCCCC2)cc1)N1CCN(c2ccccn2)CC1 (stereo not drawn)	none (no result: KCNK3 inh)
CCOC(=O)c1sc(NC(=S)NC(=O)c2ccccc2Cl)c(C(=O)OCC)c1C	KCNK9 inh -9.1 | KCNK9 inh conf inactive | Kir21 sel inactive | KCNK9 uninduced inactive
O=C(Nc1ccc(Br)cc1)c1cccc(S(=O)(=O)Nc2ccccn2)c1	none
Cc1cc(C)c2nc(NNC(=O)c3ccc(S(=O)(=O)N4CCCCC4)cc3)sc2c1	none | KCNK9 inh conf inactive | Kir21 sel inactive | KCNK9 uninduced inactive
Cc1cccc(N2CCN(C(=O)c3c(C)nn(Cc4ccccc4Cl)c3C)CC2)c1C	none | KCNK9 inh conf inactive | Kir21 sel inactive | KCNK9 uninduced inactive
C=CCn1c(COc2ccc3c(c2)CCCC3)nnc1SCC(=O)Nc1cccc(SC)c1	KCNQ1 block 9 | KCNK9 inh conf inactive | Kir21 sel inactive | KCNK9 uninduced 30%
CC(NCCC1(C(C)C)CCOC(C)(C)C1)c1cccs1 (stereo not drawn)	none
CCOc1cc(/C=C2\C(=O)N(Cc3ccc(C)cc3)C(C)=C2C(=O)OC)ccc1O	KCNK9 inh -11, KCNQ1 block 7 | KCNK9 inh conf 41% | Kir21 sel inactive | KCNK9 uninduced 32%
O=[N+]([O-])c1cc2c(cc1/C=N/Nc1nc(N3CCCC3)nc(N3CCCC3)n1)OCO2	none | KCNK9 inh conf inactive | Kir21 sel inactive | KCNK9 uninduced inactive
COc1ccccc1C1CCN(Cc2ccccc2)CC1	none
Cc1ccc(C(=O)N(c2ccccc2)C2CC(C)N(C(=O)c3ccco3)c3ccccc32)cc1 (stereo not drawn)	none | KCNK9 inh conf inactive | Kir21 sel inactive | KCNK9 uninduced inactive
O=C(Nc1ccc(OCC(F)(F)C(F)F)c(C(F)(F)F)c1)c1ccccc1	none
O=C(NCC(c1ccco1)N1CCCC1)c1cccc(S(=O)(=O)N2CCOCC2)c1 (stereo not drawn)	none (no result: KCNK9 inh, KCNQ1 act, Kir21 inh, hERG protect, KCNQ1 block)
CCOC(=O)c1c(NC(=O)CSc2nnc(C)c(=O)[nH]2)sc2c1CCCC2	none
c1ccc(Cc2noc(CN3CCN(Cc4ccc5c(c4)OCO5)CC3)n2)cc1	none | KCNK9 inh conf inactive | Kir21 sel inactive | KCNK9 uninduced inactive
CCN(c1cccc2ccccc12)S(=O)(=O)c1ccc(Cl)nc1	none
OC1CCN(c2c3c(nc4cc(-c5ccc(Cl)cc5)nn24)CCC3)CC1	none
COc1ccc(Oc2ccccc2C#N)cc1	none
NC(=O)c1ccccc1NC(=O)COC(=O)CSCc1cccc(Cl)c1	none (no result: KCNK9 inh, KCNQ1 act, Kir21 inh, hERG protect, KCNQ1 block)
COc1ccc(S(=O)(=O)Nc2c(C)nc3nc(C)[nH]n3c2=O)cc1	none | KCNK9 inh conf inactive | Kir21 sel inactive | KCNK9 uninduced inactive
O=C(Cc1cccc(NC(=O)C2CCCN(C(=O)c3ccccc3)C2)c1)Nc1cccc(C(=O)N2CCCCC2)c1 (stereo not drawn)	none (no result: KCNK9 inh, KCNQ1 act, Kir21 inh, hERG protect, KCNQ1 block)
Cc1ccc(NC(=S)N2CCCN(Cc3ccc(F)cc3)C2)c(C)c1	none
CCCCN(CC)C(=O)CSc1nc2ccccc2c(=O)n1CC1COc2ccccc2O1 (stereo not drawn)	none | KCNK9 inh conf inactive | Kir21 sel inactive | KCNK9 uninduced inactive
C[C@H](NC(=O)c1ccco1)C(=O)NCCc1ccc(S(N)(=O)=O)cc1	none
COc1c(C)cc(Br)cc1C(=O)Nc1cccc(NC(=O)c2ccco2)c1	KCNK9 inh -11, KCNK3 inh -11 | KCNK9 inh conf 67% | Kir21 sel inactive | KCNK9 uninduced inactive
c1ccc2cc(OCCOCCOc3ccc4ccccc4c3)ccc2c1	none | KCNK9 inh conf inactive | Kir21 sel inactive | KCNK9 uninduced inactive
O=C(Nc1nc(-c2cc(Cl)sc2Cl)cs1)c1ccccc1	KCNK9 inh -9.5 | KCNK9 inh conf 34% | Kir21 sel inactive | KCNK9 uninduced inactive
CC(=O)OCCC(NS(=O)(=O)OCC(Cl)(Cl)Cl)c1ccccc1 (stereo not drawn)	none
Cn1c(-c2ccc([N+](=O)[O-])cc2)nc2ccccc21	none
Cc1cc(NC(=O)CSc2nnc(-c3ccccc3F)n2N)no1	none (no result: KCNK9 inh, KCNQ1 act, Kir21 inh, hERG protect, KCNQ1 block)
CN1CCN(S(=O)(=O)c2cc([N+](=O)[O-])ccc2Cl)CC1	none
COc1ccc(OC)c(C(c2nnnn2C2CCCC2)N2CCN(c3ccccc3)CC2)c1 (stereo not drawn)	KCNK9 inh -8.6 | KCNK9 inh conf 58% | Kir21 sel inactive | KCNK9 uninduced 43%
O=C(NN1C(=O)/C(=C\c2cccnc2)SC1=S)c1ccco1	none
COc1ccccc1-c1cc(C(F)(F)F)nc(S(C)(=O)=O)n1	none
CCc1ccc(-c2csc(NC(=O)C3=NN(c4ccccc4)C(=O)CC3)n2)cc1	none | KCNK9 inh conf inactive | Kir21 sel inactive | KCNK9 uninduced inactive
CC1=C([N+](=O)[O-])C(c2cccc(Br)c2)C2=C(N1)c1ccccc1C2=O (stereo not drawn)	KCNK9 inh -8.4, KCNQ1 block 10 | KCNK9 inh conf 54% | Kir21 sel inactive | KCNK9 uninduced 38%
Cc1ccc(NC(=O)CSCC(=O)Nc2ccccc2C(=O)N2CCCCC2)cc1	none
Clc1ccc(-c2nnc(CCc3ccccc3)o2)c(Cl)c1	none | KCNK9 inh conf inactive | Kir21 sel inactive | KCNK9 uninduced inactive
Cc1ccc(S(=O)(=O)NN2C(=O)/C(=C/c3cccc(F)c3)SC2=S)cc1	KCNQ1 act 10 | KCNK9 inh conf inactive | Kir21 sel inactive | KCNK9 uninduced inactive
CCCCCC(=O)O[C@]1(C(C)=O)CC[C@H]2[C@@H]3CCC4=CC(=O)CC[C@]4(C)[C@H]3CC[C@@]21C	KCNK9 inh -13, KCNK3 inh -10, KCNQ1 block 12 | KCNK9 inh conf 66% | Kir21 sel inactive | KCNK9 uninduced 45%
COc1ccc(OC)c(C(=O)NC2CCSc3ccccc32)c1 (stereo not drawn)	none
Cc1cc(C(C)(C)C)cc(C)c1Cn1c2[n+](c3ccc(C(F)(F)F)cc31)CCCCC2	KCNK9 inh -11, Kir21 inh -7.2, KCNQ1 block 6 | KCNK9 inh conf 71% | Kir21 sel inactive | KCNK9 uninduced inactive
O=C(OCc1c(-c2ccccc2)ncc2ccccc12)N1CCOCC1	none (no result: KCNK9 inh, KCNQ1 act, Kir21 inh, hERG protect, KCNQ1 block)
CC1(C)Cc2cccc(OCC(=O)OCC(=O)c3ccccc3)c2O1	none (no result: KCNK9 inh, KCNQ1 act, Kir21 inh, hERG protect, KCNQ1 block)
OCCN1CCN(C2CCC(c3ccc(F)cc3)c3ccc(F)cc32)CC1 (stereo not drawn)	none
